Assay outcomes from PubChem BioAssay.
Shown are actives, neighbours in structure and some others; about 2.4% of the full set was active somewhere.
CSN inh – blocks human CSN-mediated cullin deneddylation; Purified CSN, SCF-Nedd8-OG deneddylation, fluorescence polarization; Q92905; AID 651999; inhibition, % at 12.5 µM; actives 0.38% (n = 360,000);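 active = pattern-corrected inhibition above about 35%, with an unprinted fluorescence ratio check between 0.5 and 1.5, limit read from the data, passing the limit was not always enough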
Target sequence (Q92905 whole entry, looked up, one chain of several): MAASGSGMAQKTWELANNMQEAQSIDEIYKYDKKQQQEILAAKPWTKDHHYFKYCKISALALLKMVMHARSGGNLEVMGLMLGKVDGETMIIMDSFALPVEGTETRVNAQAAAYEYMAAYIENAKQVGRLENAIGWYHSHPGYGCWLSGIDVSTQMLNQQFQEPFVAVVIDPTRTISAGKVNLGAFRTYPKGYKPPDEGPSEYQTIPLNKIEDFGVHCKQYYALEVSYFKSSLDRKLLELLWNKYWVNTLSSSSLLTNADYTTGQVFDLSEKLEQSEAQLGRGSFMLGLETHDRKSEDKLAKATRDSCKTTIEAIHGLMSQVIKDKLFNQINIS
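Material: purified human Csn5 enzyme expressed in HEK293T cells / Medium: Tris buffer pH 7.5, NaCl, DTT, Tween-20, trehalose, ovalbumin / Compound dosing: 12.5 µM single point / Schedule: 90 min incubation of compound, enzyme and substrate at room temperature / Signal: fluorescence polarization of the substrate / Control set: no-enzyme wells high, enzyme-with-substrate wells low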
HNF4A DNA FP – change in binding of human HNF4 alpha to DNA | AID 1224865 | actives 0.3% (n = 360,000) | P41235 | HNF4a-FITC DNA binding, fluorescence polarization, 1 h | activity change, % at 10 µM; in the data active = activity change above about 30%, passing the limit was not always enough
PREPL inh – inhibits the human prolyl oligopeptidase-like enzyme; Q4J6C6; recombinant PREPL, fluorescence polarization activity-based probe; inhibition, % at 5.96 µM; actives 0.68% (n = 320,000); in the data active = inhibition above about 43%
Rpn11 inh – blocks the human proteasome subunit Rpn11; AID 588493; inhibition, % at 20 µM; O00487; human 26S proteasome, Ub4-pepOG fluorescence polarization; 20S core pre-blocked with epoxomicin; actives 0.59% (n = 360,000);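 active = inhibition at 20 µM, scaled to each plate's controls, above about 33%, limit read from the data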
Neddylation inh – inhibitors of human cullin neddylation | TR-FRET cullin neddylation, biochemical | actives 0.58% (n = 360,000) | inhibition, % at 25 µM; in the data active = inhibition above about 36%
Tb MetRS inh – blocks T. brucei methionyl-tRNA synthetase activity. actives 0.4% (n = 360,000). inhibition, % at 11.9 µM. purified T. brucei MetRS, ATP depletion, Kinase-Glo luminescence;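 active = inhibition above a per-plate cutoff of the control wells' mean inhibition plus 3 SD, cut at about 5.5% in these data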
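Assay system: T. brucei methionyl-tRNA synthetase, purified | Medium: HEPES buffer with MgCl2, KCl, DTT, spermine, BSA, pyrophosphatase | Compound: 11.9 µM single point | Incubation: 15 min enzyme-compound preincubation, 2 h reaction, 10 min detection, 25 °C | Measured by: Kinase-Glo luciferase luminescence reporting remaining unconsumed ATP | Measure: % inhibition normalized to control-well medians | Replication: Singlicate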
Neddyl conf – confirmation of human cullin neddylation inhibitors; shares compounds with Neddylation inh; TR-FRET cullin neddylation biochemical assay; calls only at 25 µM; actives 13% (n = 1,800); AID 652217; in the data active = inhibition above about 40%;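 note: neddylation substrate is the cullin 1 ring ligase complex with SKP2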
Hits are given with their value; – = inactive; · = no result given; + = active, no number.

SMILES	CSN inh	HNF4A DNA FP	PREPL inh	Rpn11 inh	Neddylation inh	Tb MetRS inh	Neddyl conf
CC1CCCC(C)N1C(=O)CN1c2cccc3cccc(c23)S1(=O)=O (stereo unspecified)	–	–	–	–	50.9	–	+
Cc1cccc(NC(=O)c2ccc(-n3cccn3)c([N+](=O)[O-])c2)c1	–	–	–	–	–	–	·
CCCCN(C(=O)c1cccc(S(=O)(=O)N(CC)c2ccccc2)c1)c1c(N)n(CCCC)c(=O)[nH]c1=O	–	–	·	–	–	–	·
COc1ccc(Cn2c(=N)c(C(=O)NC3CCCCC3)cc3c(=O)n4ccccc4nc32)cc1	–	–	–	–	–	–	·
Cc1csc(SCC(=O)NC(=O)Cc2ccccc2)n1	–	–	–	–	–	–	·
Nc1sc(-c2ccccc2)cc1C(=O)NCCc1ccc(Cl)cc1	–	56	·	·	–	–	·
c1coc(CNc2nc(N3CCCCC3)nc3ccccc23)c1	–	–	–	–	38	–	–
O=c1oc2ccccc2cc1-c1nnc(NCc2ccco2)s1	–	–	–	–	50	–	–
Cc1ccccc1Nc1nc(N)nc(COC(=O)c2c(C)noc2C)n1	–	–	–	–	–	–	·
CCCOc1ccc(-c2c(C(=O)N/N=C(\C)c3ccco3)nnn2-c2nonc2N)cc1	–	–	–	–	40.1	–	–
Cn1c2ccccc2c2c(C(=O)N3CCN(C(=O)c4ccco4)CC3)cn(C3CCCCC3)c(=O)c21	–	–	–	–	45	–	–
CC(=O)c1ccc(-c2ccc(C(=O)N3CCC(C(N)=O)CC3)o2)cc1	–	–	–	–	69	–	·
COc1ccc2[nH]c(C(=O)O)c(NS(=O)(=O)c3ccc(C)c(C)c3)c2c1	–	–	–	–	40.3	–	–
CN1CCC(=NNC(=O)C(=O)Nc2cccc(Br)c2)CC1	–	31	–	–	–	–	·
COc1ccc(-c2cnc3c(NC(C)=O)cc(-c4cc(F)ccc4OC)cn23)cc1OC	–	–	·	–	44	–	–
COC(=O)C1=C(C)Nc2sc(C(N)=O)c(N)c2C1c1ccncc1 (stereo unspecified)	–	–	–	–	41.9	–	–
CCCN(CCC)CCCNC(=O)c1cn(CCOC)c(=O)c2c1c1ccccc1n2C	–	–	–	–	38	–	–
CCOC(=O)c1ccccc1NC(=O)Cc1ccc(OC)c(S(=O)(=O)N2CCOCC2)c1	–	–	–	–	–	–	·
Cc1ccc2nc(C)cc(N/N=C/c3ccccc3O)c2c1	–	–	–	–	–	–	·
CCOC(=O)Nc1ccc2nc(-c3cscn3)[nH]c2c1	–	–	·	–	·	–	·
CC(C)CC1C(=O)N(Cc2cn(Cc3ccco3)nn2)CCS(=O)(=O)N1Cc1ccc(-c2cccc(N(C)C)c2)cc1 (stereo unspecified)	–	–	·	–	–	–	·
Cc1cc(C(=O)NNC(=O)Cc2ccc(Cl)c(Cl)c2)c(C)o1	–	–	·	–	–	–	·
COc1cc(NC(=O)CSc2nc3ccccc3n2-c2ccccc2)c(C)cc1[N+](=O)[O-]	–	–	–	–	43	–	–
CCc1cc(-c2ccc3c(c2)COc2c4ccccc4nn2-3)on1	–	–	–	–	43	–	–
c1cncc(-c2nnc(-c3cccs3)o2)c1	–	–	–	–	52	–	·
SMILES	CSN inh	HNF4A DNA FP	PREPL inh	Rpn11 inh	Neddylation inh	Tb MetRS inh	Neddyl conf
Cc1ccc2c(c1)COc1c3ccc(C(=O)N[C@@H](C)CO)cc3nn1-2	–	–	–	–	54	–	·
Cc1ccn2c(=O)c(C(=O)NCCCN3CCCCC3C)c(O)nc2c1 (stereo unspecified)	–	–	–	–	45	–	–
COc1ccc(/C=N/n2cnc3c([nH]c4ccc(F)cc43)c2=O)cc1CN1CCCC1	85	–	–	–	–	–	·
Cc1ccc(C(=O)O/N=C(\c2ccccc2)c2ccncc2)cc1	–	–	88	–	–	–	·
CSc1ccc(C(=O)C2CCCN(C(=O)CN3CCOC3=O)C2)cc1 (stereo unspecified)	–	–	·	–	–	–	·
COc1ccc(-c2c(C(=O)c3ccccc3)[nH]c(N)c2C(=O)c2ccc(Br)cc2)cc1OC	–	–	·	·	–	–	·
CCCNC(=O)OC1CC2CC1[C@H]1CCCCN1C2=O (stereo partly specified)	–	–	·	·	–	–	·
COc1ccc(C2(O)CC3CCC(C2)N3c2nc(C)cc(C)c2C#N)cc1 (stereo unspecified)	–	–	–	–	38.2	–	–
